HIF activator: HIF pathway transcriptional activators, primary screen, cell-based, U2OS HRE-luciferase, luminescence; activation, % at 7.5 µM (by protocol); U2OS HRE-luciferase reporter; normalized: DMSO 0%, desferrioxamine 100%; 300,000 tested, 0.32% active;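 active = mean activation of at least 10% of the iron chelator positive control signal, with at least half of replicates also reaching 10%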
SR-BI DiI-HDL act: activators of SR-BI mediated DiI-HDL uptake, primary screen, ldlA[mSR-BI] CHO cells, DiI fluorescence; AID 504775, 2011; activation, % at 12.5 µM; 320,000 tested, 0.096% active; 3 h; 100 = double the neutral-control signal;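 active = mean replicate activation of at least 60% and every replicate at or above 60%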;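 also: 0% = median plate neutral-control signal and 100% = twice that signal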
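Material – SR-BI-overexpressing, LDLR-lacking CHO cells · Medium – BSA-supplemented, HEPES-buffered Ham's F12, pH 7.4 · Doses – single concentration · Times – compound with DiI-HDL co-incubation, 3 h at 37 °C · Measured by – bottom-read fluorescence, 550/595 nm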
AHR activator: AHR activators, primary screen, cell-based, luminescence, luciferase reporter, human. Aryl hydrocarbon receptor (Homo sapiens), P35869. AHR-responsive luciferase reporter cells. 320,000 tested, 2.5% active. activation, % at 5 µM; in the data active = activation above about 47%;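 also: 0% = vehicle wells and 100% = reference agonist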
GAA850 FXN act: FXN promoter activators, primary screen, cell-based, luciferase luminescence, HEK293 lucGAA850; HEK293 lucGAA850 FXN promoter luciferase reporter, 24 h; percent of 10 µM SAHA response; activation, % at 6 µM; 360,000 tested, 0.56% active; AID 540364, 2011;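 active = activation above the average of all compounds screened plus 3 SD, cutoff fixed separately per campaign, cut at about 7.5% in these data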;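 also: 0% = DMSO wells and 100% = 10 µM SAHA wells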
ABCB6 inh 2: ABCB6 transporter inhibitors, primary screen, K562-ABCB6 cells, flow cytometry, MLPCN library; fluorescence ratio to DMSO, % at 10 µM; K562-ABCB6 porphyrin accumulation, 1 h; hits give low values; ATP-binding cassette sub-family B member 6 (Homo sapiens), Q9NP58; 360,000 tested, 0.19% active;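 active = fluorescence ratio to DMSO below 75%, the collection mean minus 3 SD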;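 also: signal is porphyrin accumulated inside mitochondria; 100% equals median channel fluorescence of DMSO control wells; lower ratio means ABCB6 inhibition with less porphyrin fluorescence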
SR-BI DiI inh: inhibitors of SR-BI mediated HDL lipid uptake, primary screen, ldlA[mSR-BI] cells, fluorescence, single point. inhibition, % at 12.5 µM. Scavenger receptor class B member 1 (Mus musculus), Q61009. ldlA[mSR-BI] CHO cells, DiI-HDL uptake fluorescence, 3 h. 320,000 tested, 0.96% active;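 active = mean replicate inhibition of at least 70% and a set share of replicates each scoring 70 or more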;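 also: 0% = median of neutral control wells and 100% = median of positive control wells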
Target sequence (Q61009 whole entry, looked up): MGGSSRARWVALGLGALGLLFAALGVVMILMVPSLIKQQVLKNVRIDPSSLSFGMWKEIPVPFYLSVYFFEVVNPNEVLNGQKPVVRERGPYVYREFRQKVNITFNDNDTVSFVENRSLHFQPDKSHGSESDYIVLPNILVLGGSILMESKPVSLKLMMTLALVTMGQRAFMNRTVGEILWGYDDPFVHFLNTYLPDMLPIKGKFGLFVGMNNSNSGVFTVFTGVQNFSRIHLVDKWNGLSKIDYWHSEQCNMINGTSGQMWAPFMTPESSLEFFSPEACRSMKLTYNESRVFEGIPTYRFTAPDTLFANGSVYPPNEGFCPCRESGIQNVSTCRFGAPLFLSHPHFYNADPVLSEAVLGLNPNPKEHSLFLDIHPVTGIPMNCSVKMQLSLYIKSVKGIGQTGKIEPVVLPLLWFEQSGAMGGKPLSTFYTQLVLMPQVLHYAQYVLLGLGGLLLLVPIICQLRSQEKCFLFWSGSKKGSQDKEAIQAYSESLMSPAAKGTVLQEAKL
An asterisk follows results filed as active; ? = inconclusive; . = no result shown. In the library only some 3.9% were active in any assay of this set; here they are far more common.

SMILES	HIF activator	SR-BI DiI-HDL act	AHR activator	GAA850 FXN act	ABCB6 inh 2	SR-BI DiI inh
Cc1cc2ncc(-c3ncc(C(F)(F)F)cc3Cl)cn2n1	-2.8	7.1	21.5	-3.1	101.0	-7.1
CCCCn1c(Oc2ccc(C(=O)OC)cc2)nc2c1c(=O)n(C)c(=O)n2C	0.3	-91.6	0.1	0.4	111.0	91.6*
O=C(N/N=C/c1cc([N+](=O)[O-])ccc1Cl)c1cnccn1	0.7	5.1	24.5	1.2	105.0	-5.1
CCCCCc1c(C)nc(Nc2ccc(F)cc2)[nH]c1=O	0.4	0.1	-0.3	-1.1	99.0	-0.1
COC(=O)[C@]12CCCCC=C1N(CCC1=CCCCC1)C(=O)[C@H](CC(=O)N1CCN(C(=O)C3CC3)CC1)C2	.	.	.	.	91.0	.
O=C(NC1CCCC1)c1cc(-c2ccccc2O)on1	0.7	7.9	-3.2	3.6	177.0	-7.9
Cc1nc(NCCCn2ccnc2)c2ccccc2n1	-0.2	11.2	57.2*	0.1	120.0	-11.2
COc1cc(/C=C/C(=O)OCC(=O)N2CCN(S(=O)(=O)c3ccc(C)cc3C)CC2)ccc1OC(F)F	.	-78.1	.	1.2	95.0	78.1*
Cc1ccc2nc(SCC(=O)NC3CCCc4ccccc43)[nH]c2c1 (configuration not stated)	0.1	-11.0	58.8*	0.1	94.0	11.0
COc1ccc(Nc2nc3ccccc3n3cnnc23)cc1	0.1	-2.8	71.7*	-0.5	101.0	2.8
Cn1c(CC(=O)Nc2ccccc2)c(Sc2ccccc2)c2ccccc21	-0.3	-5.4	16.4	1.5	95.0	5.4
CCC(C)Sc1cc(-c2nc3ccccn3c2NC2CCCCC2)ccc1OC (configuration not stated)	-2.7	65.9*	24.0	0.3	95.0	-65.8
COc1ccc(-c2[nH]ncc2/C=N\NS(=O)(=O)c2ccc(Cl)cc2)cc1	-0.3	5.3	32.6	3.3	101.0	-5.3
O=C(CCCOc1ccc(Cl)cc1Cl)N/N=C/c1cccc([N+](=O)[O-])c1	0.0	330.1*	5.2	2.3	104.0	-330.1
COc1ccc(NC(=O)c2ccc(NC(=O)c3ccco3)cc2)c(OC)c1	-0.3	-81.5	5.7	-1.2	98.0	81.5*
O=C(c1cccc(S(=O)(=O)Nc2ccc(Br)cc2)c1)N1CCCC1	0.4	10.3	-0.2	-1.2	94.0	-10.3
COc1ccc2cc3cc(C(=O)N4CCCCCC4)oc3nc2c1	-0.7	-2.0	-6.9	1.4	99.0	2.0
CCOc1ccc(CCNC(=O)c2cc3sccc3n2CC)cc1OCC	0.8	-70.8	23.8	-1.6	94.0	?
COc1ccc(Cl)cc1NC(=O)Nc1cc(C)on1	0.0	-18.5	55.4*	-1.4	96.0	18.5
COc1ccccc1C(=O)Nc1cccc2cccnc12	0.5	-25.4	78.2*	2.7	100.0	25.4
C=CCNc1nc(-c2cccc(OC)c2O)nc2ccccc12	0.9	-75.9	24.7	5.5	95.0	75.9*
COC(=O)c1cccc(NC(=O)/C=C/c2ccc([N+](=O)[O-])cc2)c1	0.3	-11.2	-3.5	2.7	98.0	11.2
O=C(Nc1nnc(C2CC2)s1)c1cc([N+](=O)[O-])ccc1N1CCCCC1	-39.2	-44.3	49.2*	2.1	102.0	44.3
CCOC(=O)N1CCC(NC(=O)c2ccc3nc4ccccc4c(=O)n3c2)CC1	3.0	.	.	.	.	.
NC(=S)N/N=C/c1ccc(C(F)(F)F)cc1	2.0	-23.0	0.0	1.8	99.0	23.0
CC(C)C(OC(=O)c1ccc(Cl)nc1)C(=O)NC1CCCCC1 (configuration not stated)	0.0	.	0.0	-3.5	102.0	.
O=S(=O)(c1cc(Cl)ccc1Cl)N1CCC2(CC1)OCCO2	-0.2	-7.6	1.8	-0.8	100.0	7.6
COc1ccc(-c2coc3c(C(=O)NCc4ccco4)cccc23)c(C)c1	.	.	.	-0.4	96.0	.
